Experimental data: ChEMBL document CHEMBL4602728, “6-Amino[1,2,5]oxadiazolo[3,4-b]pyrazin-5-ol Derivatives as Efficacious Mitochondrial Uncouplers in STAM Mouse Model of Nonalcoholic Steatohepatitis” (J Med Chem, 2020)

Test: Half life in C57BL/6 mouse at 10 mg/kg, po administered via gavage by LC/MS-MS analysis
Type: ADME, organism-based
Details: in vivo
Method in brief: (§1)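 Male C57BL/6 mice aged 9–12 weeks received a single 10 mg/kg oral gavage bolus. The vehicle was methylcellulose 90–91%, Tween 80 2–3% and DMSO 6–8% (v/v). Tail-tip blood was drawn into heparinized capillaries and spun at 2000g for 10 min. Plasma was extracted with acetonitrile:methanol (9:1) and quantified by LC–MS/MS against spiked plasma standards (1–100 ng). n = 3.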

**Q.** With `CC(C)(C)c1ccc(Nc2nc3nonc3nc2O)cc1` as the compound, how does the half-life read?
**A.** 36 min

**Q.** With `CCCCc1ccc(Nc2nc3nonc3nc2O)cc1` as the compound, how does the half-life read?
**A.** 42 min

**Q.** With `CCCCOc1ccc(Nc2nc3nonc3nc2O)cc1` as the compound, how does the half-life read?
**A.** 18 min

**Q.** For `Oc1nc2nonc2nc1Nc1ccc2ccccc2c1`, which half-life is on record?
**A.** 24 min

Test: Induction of mitochondrial uncoupling in rat L6 cells assessed as increase in oxygen consumption rate incubated for 90 mins by Seahorse XF analyzer based assay
Type: mitochondria, Mitochondria
Details: not given

**Q.** With `Oc1nc2nonc2nc1Nc1ccc(F)cc1` as the compound, how does the EC50 read?
**A.** 38.6 µM

**Q.** With `Oc1nc2nonc2nc1Nc1cccc2ccccc12` as the compound, how does the EC50 read?
**A.** 20.4 µM

**Q.** For `Oc1nc2nonc2nc1Nc1ccccc1Cl`, which EC50 is on record?
**A.** 6.3 µM

**Q.** Which EC50 does the source give for `CC(C)(C)c1ccc(Nc2nc3nonc3nc2O)cc1` here?
**A.** 3.9 µM

**Q.** For `Cc1ccc(CNc2nc3nonc3nc2O)cc1`, which EC50 is on record?
**A.** 53.2 µM

**Q.** Which EC50 does the source give for `CCCCCCc1ccc(Nc2nc3nonc3nc2O)cc1` here?
**A.** 4.7 µM

**Q.** Which EC50 does the source give for `Oc1nc2nonc2nc1Nc1ccc(C(F)(F)F)cc1` here?
**A.** 10.4 µM

**Q.** With `Oc1nc2nonc2nc1Nc1cccc(C(F)(F)F)c1` as the compound, how does the EC50 read?
**A.** 13.3 µM

**Q.** For `Oc1nc2nonc2nc1Nc1ccc(OC(F)(F)F)c(Cl)c1`, which EC50 is on record?
**A.** 3 µM

**Q.** For `Oc1nc2nonc2nc1Nc1ccc(C(F)(F)F)c(F)c1`, which EC50 is on record?
**A.** 11.6 µM

**Q.** Which EC50 does the source give for `Oc1nc2nonc2nc1Nc1ccc(C(O)(C(F)(F)F)C(F)(F)F)cc1` here?
**A.** 34 µM

**Q.** With `Oc1nc2nonc2nc1Nc1ccc(OC(F)F)cc1` as the compound, how does the EC50 read?
**A.** 20.6 µM

**Q.** For `Oc1nc2nonc2nc1Nc1ccc(OCCCC(F)(F)F)c(C(F)(F)F)c1`, which EC50 is on record?
**A.** 2.1 µM

**Q.** For `Oc1nc2nonc2nc1Nc1ccc(Cl)cc1`, which EC50 is on record?
**A.** 11.7 µM

**Q.** For `Cc1ccc(C(F)(F)F)cc1Nc1nc2nonc2nc1O`, which EC50 is on record?
**A.** 32.8 µM

**Q.** For `Oc1nc2nonc2nc1Nc1cccc(OC(F)(F)F)c1`, which EC50 is on record?
**A.** 5.1 µM

**Q.** For `Oc1nc2nonc2nc1Nc1cccc(S(F)(F)(F)(F)F)c1`, which EC50 is on record?
**A.** 3.7 µM

**Q.** Which EC50 does the source give for `Oc1nc2nonc2nc1Nc1cc(F)cc(F)c1` here?
**A.** 23.4 µM

**Q.** With `Oc1nc2nonc2nc1Nc1ccc(OCc2ccccc2)cc1` as the compound, how does the EC50 read?
**A.** 2.4 µM

**Q.** Which EC50 does the source give for `Oc1nc2nonc2nc1Nc1ccc(OCC2CC2)c(C(F)(F)F)c1` here?
**A.** 1.8 µM

**Q.** For `Oc1nc2nonc2nc1NC(c1ccccc1)c1ccccc1`, which EC50 is on record?
**A.** 38.3 µM

**Q.** For `Oc1nc2nonc2nc1Nc1ccc(OC(F)(F)Cl)cc1`, which EC50 is on record?
**A.** 1.9 µM

**Q.** For `CC(C)(C)c1cccc(Nc2nc3nonc3nc2O)c1`, which EC50 is on record?
**A.** 2.2 µM

**Q.** Which EC50 does the source give for `CCCCc1ccc(Nc2nc3nonc3nc2O)c(F)c1` here?
**A.** 1.1 µM

**Q.** For `Oc1nc2nonc2nc1NCCC(F)(F)F`, which EC50 is on record?
**A.** 110 µM

**Q.** Which EC50 does the source give for `Oc1nc2nonc2nc1Nc1cc(C(F)(F)F)cc(C(F)(F)F)c1` here?
**A.** 4.5 µM

**Q.** Which EC50 does the source give for `CC12CC3CC(C)(C1)CC(Nc1nc4nonc4nc1O)(C3)C2` here?
**A.** 2 µM

**Q.** With `CCCCc1ccc(Nc2nc3nonc3nc2O)cc1` as the compound, how does the EC50 read?
**A.** 2.1 µM

**Q.** With `Oc1nc2nonc2nc1Nc1ccc(OC(F)(F)C(F)F)cc1` as the compound, how does the EC50 read?
**A.** 7 µM

**Q.** For `Oc1nc2nonc2nc1NC12CC3CC(CC(C3)C1)C2`, which EC50 is on record?
**A.** 7 µM

**Q.** With `Oc1nc2nonc2nc1Nc1ccccc1` as the compound, how does the EC50 read?
**A.** 66.7 µM

**Q.** Which EC50 does the source give for `CCCCOc1ccc(Nc2nc3nonc3nc2O)cc1` here?
**A.** 3.7 µM

**Q.** For `Cc1ccc(Nc2nc3nonc3nc2O)cc1C`, which EC50 is on record?
**A.** 3 µM

**Q.** With `Oc1nc2nonc2nc1Nc1ccc2ccccc2c1` as the compound, how does the EC50 read?
**A.** 4 µM

**Q.** For `Oc1nc2nonc2nc1Nc1cc(C(F)(F)F)ccc1F`, which EC50 is on record?
**A.** 5.1 µM

**Q.** With `COc1cc(OC(F)(F)F)ccc1Nc1nc2nonc2nc1O` as the compound, how does the EC50 read?
**A.** 3.8 µM

**Q.** With `CCCCCc1ccc(Nc2nc3nonc3nc2O)cc1` as the compound, how does the EC50 read?
**A.** 2.4 µM

**Q.** For `Oc1nc2nonc2nc1Nc1ccc(OCCCC(F)(F)F)c(F)c1`, which EC50 is on record?
**A.** 4.2 µM

**Q.** Which EC50 does the source give for `CC(C)(C#N)c1ccc(Nc2nc3nonc3nc2O)cc1` here?
**A.** 35.7 µM

**Q.** For `Fc1cccc(Nc2nc3nonc3nc2Nc2ccccc2F)c1`, which EC50 is on record?
**A.** 0.19 µM

**Q.** For `Oc1nc2nonc2nc1Nc1ccc(OC(F)(F)F)cc1Cl`, which EC50 is on record?
**A.** 1.4 µM

**Q.** Which EC50 does the source give for `Oc1nc2nonc2nc1Nc1ccc(OC(F)(F)F)cc1F` here?
**A.** 2.3 µM

**Q.** Which EC50 does the source give for `Oc1nc2nonc2nc1Nc1cccc(F)c1` here?
**A.** 31.2 µM

**Q.** For `CCCCCCc1ccc(Nc2nc3nonc3nc2O)c(F)c1`, which EC50 is on record?
**A.** 3.3 µM

**Q.** For `CCCCCc1ccc(Nc2nc3nonc3nc2O)c(F)c1`, which EC50 is on record?
**A.** 1.5 µM

**Q.** Which EC50 does the source give for `Cc1cc(OC(F)(F)F)ccc1Nc1nc2nonc2nc1O` here?
**A.** 4.6 µM

**Q.** For `O=[N+]([O-])c1cc(Nc2nc3nonc3nc2O)ccc1OC(F)(F)F`, which EC50 is on record?
**A.** 53.5 µM

**Q.** With `Oc1nc2nonc2nc1Nc1ccccc1C(F)(F)F` as the compound, how does the EC50 read?
**A.** 10.6 µM

**Q.** With `Oc1nc2nonc2nc1NCCc1ccccc1` as the compound, how does the EC50 read?
**A.** 65.5 µM

**Q.** With `Oc1nc2nonc2nc1Nc1ccc(SC(F)(F)F)cc1` as the compound, how does the EC50 read?
**A.** 1.4 µM

**Q.** For `Oc1nc2nonc2nc1Nc1cccc(OCc2ccc(C(F)(F)F)cc2)c1`, which EC50 is on record?
**A.** 3 µM

**Q.** Which EC50 does the source give for `Cc1cc(Nc2nc3nonc3nc2O)ccc1OCC(F)(F)F` here?
**A.** 7 µM

**Q.** With `COc1cccc(Nc2nc3nonc3nc2O)c1` as the compound, how does the EC50 read?
**A.** 75.4 µM

**Q.** For `CCCCOc1cccc(Nc2nc3nonc3nc2O)c1`, which EC50 is on record?
**A.** 2.3 µM

**Q.** Which EC50 does the source give for `Cc1cc(C)c(Nc2nc3nonc3nc2O)c(C)c1` here?
**A.** 113 µM

**Q.** For `Oc1nc2nonc2nc1Nc1ccc(C(F)(F)F)cc1F`, which EC50 is on record?
**A.** 2.6 µM

**Q.** Which EC50 does the source give for `CC(Nc1nc2nonc2nc1O)C12CC3CC(CC(C3)C1)C2` (stereo not drawn) here?
**A.** 4.9 µM

**Q.** With `Oc1nc2nonc2nc1Nc1ccc(OCC(F)(F)F)cc1` as the compound, how does the EC50 read?
**A.** 42.3 µM

**Q.** Which EC50 does the source give for `Oc1nc2nonc2nc1NC1C2CC3CC(C2)CC1C3` (stereo not drawn) here?
**A.** 22.8 µM

**Q.** For `CCc1cccc(Nc2nc3nonc3nc2O)c1`, which EC50 is on record?
**A.** 25.2 µM

**Q.** With `CCc1ccc(Nc2nc3nonc3nc2O)c(F)c1` as the compound, how does the EC50 read?
**A.** 6.7 µM

**Q.** With `Oc1nc2nonc2nc1NCc1ccc(OC(F)(F)F)cc1` as the compound, how does the EC50 read?
**A.** 13.4 µM

**Q.** With `Cc1ccc(Nc2nc3nonc3nc2O)cc1` as the compound, how does the EC50 read?
**A.** 51.9 µM

**Q.** Which EC50 does the source give for `CC(=O)c1ccc(Nc2nc3nonc3nc2O)cc1` here?
**A.** 93.7 µM

**Q.** For `CCCCCCCCNc1nc2nonc2nc1O`, which EC50 is on record?
**A.** 3.4 µM

**Q.** With `Oc1nc2nonc2nc1Nc1ccc2c(c1)OCO2` as the compound, how does the EC50 read?
**A.** 46.9 µM

**Q.** For `Oc1nc2nonc2nc1Nc1ccc(OC(F)(F)F)c(F)c1`, which EC50 is on record?
**A.** 2.9 µM

**Q.** Which EC50 does the source give for `Oc1nc2nonc2nc1Nc1ccc(S(F)(F)(F)(F)F)cc1` here?
**A.** 3.9 µM

**Q.** Which EC50 does the source give for `Cc1cccc(C)c1Nc1nc2nonc2nc1O` here?
**A.** > 100 µM

**Q.** With `Oc1nc2nonc2nc1Nc1ccc(OCC(F)(F)F)c(C(F)(F)F)c1` as the compound, how does the EC50 read?
**A.** 4 µM

**Q.** Which EC50 does the source give for `Oc1nc2nonc2nc1Nc1cccc(F)c1F` here?
**A.** 9.7 µM

**Q.** With `Oc1nc2nonc2nc1Nc1ccc(OCC(F)(F)F)c(F)c1` as the compound, how does the EC50 read?
**A.** 10.4 µM

**Q.** Which EC50 does the source give for `Oc1nc2nonc2nc1Nc1cccc(C(F)(F)F)c1F` here?
**A.** 4.9 µM

**Q.** Which EC50 does the source give for `CCc1ccc(Nc2nc3nonc3nc2O)cc1` here?
**A.** 10.7 µM

**Q.** With `Oc1nc2nonc2nc1Nc1ccc2c(c1)OC(F)(F)O2` as the compound, how does the EC50 read?
**A.** 7.6 µM

**Q.** Which EC50 does the source give for `Oc1nc2nonc2nc1Nc1ccccc1OC(F)(F)F` here?
**A.** 7.1 µM

**Q.** Which EC50 does the source give for `Oc1nc2nonc2nc1Nc1ccccc1F` here?
**A.** 12.5 µM

Test: Cmax in Swiss albino mouse at 10 mg/kg, po administered via gavage by LC/MS-MS analysis
Type: ADME, organism-based
Design: dose 10 mg/kg, route oral
Details: in vivo
Method in brief: (§2)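 Swiss Albino mice were given 10 mg/kg by oral gavage in a triturated Tween 80/0.5% (w/v) methylcellulose formulation, with three replicates per time point. Plasma was precipitated with acetonitrile containing telmisartan internal standard and analyzed by LC–MS/MS using transition m/z 286 → 125. Concentrations came from a standard curve (1–1000 ng/mL).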

**Q.** Which Cmax does the source give for `Oc1nc2nonc2nc1NC12CC3CC(CC(C3)C1)C2` here?
**A.** 18 µM

Test: Half life in Swiss albino mouse at 10 mg/kg, po administered via gavage by LC/MS-MS analysis
Type: ADME, organism-based
Details: in vivo
Method in brief: as §2

**Q.** For `Oc1nc2nonc2nc1NC12CC3CC(CC(C3)C1)C2`, which half-life is on record?
**A.** 66 min

Test: Solubility of compound in PBS at pH 7.4
Type: physicochemical
Details: buffer

**Q.** For `Fc1cccc(Nc2nc3nonc3nc2Nc2ccccc2F)c1`, which solubility is on record?
**A.** < 10 µM

Test: Cmax in C57BL/6 mouse at 10 mg/kg, po administered via gavage by LC/MS-MS analysis
Type: ADME, organism-based
Design: dose 10 mg/kg, route oral
Details: in vivo
Method in brief: as §1

**Q.** With `CC(C)(C)c1ccc(Nc2nc3nonc3nc2O)cc1` as the compound, how does the Cmax read?
**A.** 22.3 µM

**Q.** With `CCCCc1ccc(Nc2nc3nonc3nc2O)cc1` as the compound, how does the Cmax read?
**A.** 12 µM

**Q.** For `CCCCOc1ccc(Nc2nc3nonc3nc2O)cc1`, which Cmax is on record?
**A.** 3.4 µM

**Q.** With `Oc1nc2nonc2nc1Nc1ccc2ccccc2c1` as the compound, how does the Cmax read?
**A.** 12.5 µM
